According to ChEMBL document CHEMBL3351397, “Synthesis and bioactivity of novel amino-pyrazolopyridines” (Eur J Med Chem, 2014):
The source made the active and inactive calls. The rule behind the calls is not given here.

Tests used:
K562 [1] = experiment: Cytotoxicity against human K562 cells after 24 to 72 hrs by CellTiter-Glo luminescent cell viability assay; type: functional, cell-based
Procedure, shortened: (§1)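 K562 cells were grown in RPMI with 10% FCS and 1% antibiotic-antimycotic at 37 °C, 5% CO2. Cells were exposed to a range of concentrations for 24 and 72 h and metabolic activity was read. Data were normalized to untreated control as % viable cells, mean ± SD of three determinations, with IC50 derived from dose-response curves.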

PBMC = experiment: Cytotoxicity against human PBMCs after 24 to 72 hrs by CellTiter-Glo luminescent cell viability assay; type: cell-based; conditions: for Activity: human, pbmc
Procedure, shortened: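 PBMCs from healthy donors were isolated by Ficoll centrifugation (400 g, 20 min) of blood diluted 1:1 in RPMI, then washed 2–3 times. Cells rested 24 h at 37 °C, 5% CO2 before dosing. They were then treated as for K562: 40 µM screen and dose-response at 24 and 72 h, % viable versus control, mean ± SD of three determinations.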

K562 [2] = experiment: Cytotoxicity against human K562 cells at 40 uM assessed as reduction in cell viability after 72 hrs by CellTiter-Glo luminescent assay relative to control; type: functional
Procedure, shortened: (§2)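 K562 cells in RPMI/10% FCS at 37 °C, 5% CO2 were exposed to a single 40 µM concentration for 24 or 72 h. Metabolic activity was normalized to untreated control as % viable cells, mean ± SD of three determinations. Etoposide served as positive control.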

K562 [3] = experiment: Induction of apoptosis in human K562 cells at 40 uM after 72 hrs using Hoechst 33342 by fluorescence microscopy; type: functional, cell-based
Procedure, shortened: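 K562 cells were treated 72 h at 40 µM, then stained with Hoechst 33342 for 15 min at 37 °C. Nuclear morphology, scored as condensed nuclei, was examined by fluorescence microscopy. Etoposide served as positive control.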

[4] = molecular target: T1, Nuclear factor NF-kappa-B complex (Homo sapiens) (UniProt Q00653+P19838+Q04206); experiment: Inhibition of TNFalpha-induced NF-kB pathway in human K562 cells after 8 hrs by luciferase reporter gene assay; type: cell-based
Procedure, shortened: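 K562 cells were electroporated with an NF-κB-RE firefly luciferase reporter (5 µg) plus phRG-TK Renilla plasmid, then recovered 24 h in RPMI/10% FCS. Cells were resuspended at 1 × 10⁶/mL in RPMI/0.1% FCS, pretreated 2 h, then stimulated with TNFα 20 ng/mL for 6 h (8 h total). Dual-Glo firefly/Renilla ratio read at 22 °C; three independent experiments.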

Jurkat [5] = experiment: Induction of apoptosis in human Jurkat cells assessed as induction of caspase 3/7 activity at 40 uM after 48 hrs by luminescent assay relative to untreated control; type: functional
Procedure, shortened: (§3)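 Cells at 3 × 10⁵/mL were treated with test compounds at 40 µM for 8, 24 or 48 h. Culture was then mixed 1:1 with Caspase-Glo 3/7 reagent and incubated 1 h at room temperature; the reagent lyses cells, caspase cleaves the substrate and luciferase gives luminescence. Results are fold change versus untreated cells.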

U-937 [6] = experiment: Induction of apoptosis in human U937 cells assessed as induction of caspase 3/7 activity at 40 uM after 8 hrs by luminescent assay relative to untreated control; type: functional; procedure, shortened: as §3
K562 [7] = experiment: Cytotoxicity against human K562 cells assessed as reduction in cell viability at 40 uM after 24 hrs by CellTiter-Glo luminescent assay; type: functional; procedure, shortened: as §2
K562 [8] = experiment: Induction of apoptosis in human K562 cells assessed as induction of caspase 3/7 activity at 40 uM after 8 to 48 hrs by luminescent assay relative to untreated control in presence of 50 uM z-VAD; type: functional, cell-based
Procedure, shortened: (§4)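 Caspase-Glo 3/7 readout at 3 × 10⁵ cells/mL. Cells were pretreated 1 h with the pan-caspase inhibitor Z-VAD(OMe)-FMK, then exposed to compounds at 40 µM for 8, 24 and 48 h. Culture was mixed 1:1 with reagent for 1 h at room temperature; luminescence is expressed as fold change over untreated cells.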

Jurkat [9] = experiment: Induction of apoptosis in human Jurkat cells assessed as induction of caspase 3/7 activity at 40 uM after 8 to 48 hrs by luminescent assay relative to untreated control in presence of 50 uM z-VAD; type: functional, cell-based; procedure, shortened: as §4
U-937 [10] = experiment: Induction of apoptosis in human U937 cells assessed as induction of caspase 3/7 activity at 40 uM after 8 to 48 hrs by luminescent assay relative to untreated control in presence of 50 uM z-VAD; type: functional, cell-based; procedure, shortened: as §4
K562 [11] = experiment: Induction of apoptosis in human K562 cells assessed as induction of caspase 3/7 activity at 40 uM after 8 hrs by luminescent assay relative to untreated control; type: functional; procedure, shortened: as §3
K562 [12] = experiment: Induction of apoptosis in human K562 cells assessed as induction of caspase 3/7 activity at 40 uM after 24 hrs by luminescent assay relative to untreated control; type: functional; procedure, shortened: as §3
K562 [13] = experiment: Induction of apoptosis in human K562 cells assessed as induction of caspase 3/7 activity at 40 uM after 48 hrs by luminescent assay relative to untreated control; type: functional; procedure, shortened: as §3
Jurkat [14] = experiment: Induction of apoptosis in human Jurkat cells assessed as induction of caspase 3/7 activity at 40 uM after 8 hrs by luminescent assay relative to untreated control; type: functional; procedure, shortened: as §3
Jurkat [15] = experiment: Induction of apoptosis in human Jurkat cells assessed as induction of caspase 3/7 activity at 40 uM after 24 hrs by luminescent assay relative to untreated control; type: functional; procedure, shortened: as §3
U-937 [16] = experiment: Induction of apoptosis in human U937 cells assessed as induction of caspase 3/7 activity at 40 uM after 24 hrs by luminescent assay relative to untreated control; type: functional; procedure, shortened: as §3
U-937 [17] = experiment: Induction of apoptosis in human U937 cells assessed as induction of caspase 3/7 activity at 40 uM after 48 hrs by luminescent assay relative to untreated control; type: functional; procedure, shortened: as §3
K562 [18] = experiment: Cytotoxicity against human K562 cells after 72 hrs by CellTiter-Glo luminescent cell viability assay; type: functional, cell-based; conditions: K562, 72 h; procedure, shortened: as §1
[19] = molecular target: T1, Nuclear factor NF-kappa-B complex (Homo sapiens); experiment: Inhibition of TNFalpha-induced NF-kB transactivation in human K562 cells after 8 hrs by luciferase reporter gene assay
[20] = molecular target: T1, Nuclear factor NF-kappa-B complex (Homo sapiens); experiment: Inhibition of TNFalpha-induced NF-kB transactivation in human K562 cells at 40 uM after 8 hrs by luciferase reporter gene assay
[21] = molecular target: T1, Nuclear factor NF-kappa-B complex (Homo sapiens); experiment: Inhibition of TNFalpha-induced NF-kB pathway in human K562 cells assessed as inhibition of IL-8 release preincubated for 2 hrs before TNFalpha addition measured after 24 hrs by sandwich ELISA; type: cell-based
Procedure, shortened: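 K562 cells were pretreated 2 h with compound, then activated with TNFα 20 ng/mL for 22 h (24 h total). Supernatant IL-8 was quantified by sandwich ELISA: pre-coated anti-IL-8 wells for 2 h at room temperature, peroxidase-conjugated polyclonal anti-IL-8 for 60 min, then H2O2/TMB colorimetric development. Mean ± SD of three determinations.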

K562 [22] = experiment: Cytotoxicity against human K562 cells assessed as reduction in cell viability at 8.2 uM after 24 hrs by CellTiter-Glo luminescent assay; type: functional, cell-based

T1 sequence (P19838 whole entry, looked up): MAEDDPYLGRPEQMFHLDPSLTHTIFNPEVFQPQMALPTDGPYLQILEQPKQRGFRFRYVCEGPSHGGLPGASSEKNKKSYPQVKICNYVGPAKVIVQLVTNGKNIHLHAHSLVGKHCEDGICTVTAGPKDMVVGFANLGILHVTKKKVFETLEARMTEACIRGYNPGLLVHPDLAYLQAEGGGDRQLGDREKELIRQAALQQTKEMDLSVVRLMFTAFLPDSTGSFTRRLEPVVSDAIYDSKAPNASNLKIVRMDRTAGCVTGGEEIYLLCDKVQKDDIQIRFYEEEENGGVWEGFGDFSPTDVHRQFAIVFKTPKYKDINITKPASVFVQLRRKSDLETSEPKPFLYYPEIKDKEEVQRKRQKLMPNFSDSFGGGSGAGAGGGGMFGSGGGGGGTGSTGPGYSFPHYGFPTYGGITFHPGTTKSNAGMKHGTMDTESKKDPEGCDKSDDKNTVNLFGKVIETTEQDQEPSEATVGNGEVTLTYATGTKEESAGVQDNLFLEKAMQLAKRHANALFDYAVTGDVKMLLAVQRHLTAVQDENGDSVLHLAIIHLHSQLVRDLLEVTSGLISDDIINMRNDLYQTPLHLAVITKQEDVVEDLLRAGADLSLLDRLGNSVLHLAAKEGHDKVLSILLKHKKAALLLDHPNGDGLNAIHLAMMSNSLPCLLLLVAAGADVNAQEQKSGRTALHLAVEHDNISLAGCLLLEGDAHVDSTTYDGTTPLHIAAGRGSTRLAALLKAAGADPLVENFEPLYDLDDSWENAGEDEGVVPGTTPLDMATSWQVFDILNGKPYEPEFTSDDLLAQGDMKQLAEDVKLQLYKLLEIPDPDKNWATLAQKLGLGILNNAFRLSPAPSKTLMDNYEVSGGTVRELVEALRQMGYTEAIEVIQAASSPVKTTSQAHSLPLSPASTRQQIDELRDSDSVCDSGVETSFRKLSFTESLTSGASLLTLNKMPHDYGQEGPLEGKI
T1 sequence (Q00653 whole entry, looked up): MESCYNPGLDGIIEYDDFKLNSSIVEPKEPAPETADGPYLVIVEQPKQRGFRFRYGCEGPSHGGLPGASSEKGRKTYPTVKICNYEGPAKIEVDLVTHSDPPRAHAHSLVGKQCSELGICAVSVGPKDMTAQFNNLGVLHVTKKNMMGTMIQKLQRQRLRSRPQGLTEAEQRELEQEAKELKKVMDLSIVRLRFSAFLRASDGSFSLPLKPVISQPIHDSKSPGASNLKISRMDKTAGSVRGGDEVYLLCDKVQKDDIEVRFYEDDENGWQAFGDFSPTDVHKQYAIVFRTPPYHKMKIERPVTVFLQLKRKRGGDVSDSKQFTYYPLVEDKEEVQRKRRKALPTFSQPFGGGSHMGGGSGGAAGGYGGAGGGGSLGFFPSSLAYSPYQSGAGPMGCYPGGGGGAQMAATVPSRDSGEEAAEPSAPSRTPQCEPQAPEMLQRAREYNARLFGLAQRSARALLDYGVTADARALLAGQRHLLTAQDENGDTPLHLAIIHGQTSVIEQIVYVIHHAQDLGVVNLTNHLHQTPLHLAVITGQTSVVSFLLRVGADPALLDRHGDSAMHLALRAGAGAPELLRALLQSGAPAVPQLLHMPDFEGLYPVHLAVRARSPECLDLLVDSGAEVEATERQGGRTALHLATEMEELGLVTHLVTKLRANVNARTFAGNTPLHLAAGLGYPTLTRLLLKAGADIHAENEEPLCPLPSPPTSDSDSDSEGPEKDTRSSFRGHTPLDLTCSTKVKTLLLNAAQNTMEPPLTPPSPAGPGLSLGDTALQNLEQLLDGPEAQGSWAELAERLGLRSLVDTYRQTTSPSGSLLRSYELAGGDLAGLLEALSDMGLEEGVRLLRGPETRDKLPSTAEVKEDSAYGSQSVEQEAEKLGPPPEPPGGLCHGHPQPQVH
T1 sequence (Q04206 whole entry, looked up): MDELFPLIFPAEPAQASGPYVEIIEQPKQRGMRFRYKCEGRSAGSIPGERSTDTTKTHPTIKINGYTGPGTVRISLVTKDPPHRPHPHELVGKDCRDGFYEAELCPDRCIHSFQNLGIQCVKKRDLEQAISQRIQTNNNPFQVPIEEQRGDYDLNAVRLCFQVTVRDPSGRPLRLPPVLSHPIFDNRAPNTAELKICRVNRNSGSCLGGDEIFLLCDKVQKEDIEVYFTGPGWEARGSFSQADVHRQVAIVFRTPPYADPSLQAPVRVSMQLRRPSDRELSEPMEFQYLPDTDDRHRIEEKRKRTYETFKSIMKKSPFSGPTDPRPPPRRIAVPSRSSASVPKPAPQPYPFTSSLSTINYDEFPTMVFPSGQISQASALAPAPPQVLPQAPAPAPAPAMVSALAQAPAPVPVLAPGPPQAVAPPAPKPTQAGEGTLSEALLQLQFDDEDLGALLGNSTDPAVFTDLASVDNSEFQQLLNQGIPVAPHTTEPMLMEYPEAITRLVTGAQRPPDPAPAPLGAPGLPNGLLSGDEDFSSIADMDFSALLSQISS

Row | Structure (SMILES) | IC50 (K562 [1]) [µM] | Activity (PBMC) | Activity (K562 [2]) [%] | Activity (K562 [3]) | Fold change (Jurkat [5]) | Fold change (U-937 [6]) | Activity (K562 [8]) | Activity (Jurkat [9]) | Activity (U-937 [10]) | Fold change (K562 [11]) | Activity (K562 [12]) | Activity (K562 [13]) [%] | Activity (Jurkat [14]) [%] | Activity (Jurkat [15]) [%] | Activity (U-937 [16]) [%] | Activity (U-937 [17]) [%] | inhibition [19] | inhibition [20] | also measured
1 | Cc1cnc2[nH]nc(N)c2c1-c1ccccc1 | 35 | Non-toxic | >50 | Active | 1.44 | 1.73 | inactive | inactive | inactive | 1.26 | 3.62 | 2.9 | 1.27 | 1.31 | 5.87 | 4.35 | Dose-dependent effect | Active | inhibition [4]: Active; Activity (K562 [7]): <50%; IC50 (K562 [18]): 35 µM
2 | Nc1n[nH]c2ncc3c(c12)-c1ccccc1CC3 | 27.6 | Non-toxic | >50 | Active | 2.05 | 11.7 | inactive | inactive | inactive | 1.37 | 2.5 | 2.23 | 2.86 | 2.73 | 5.84 | 1.74 | Dose-dependent effect | Active | –
3 | CC1Cc2cnc3[nH]nc(N)c3c2-c2ccccc21 (stereo not given) | 36.5 | – | >50 | Active | 2.11 | 16.5 | inactive | inactive | inactive | 1.44 | 2.04 | 1.55 | 8.89 | 5.38 | 6.27 | 1.48 | Dose-dependent effect | Active | Activity (K562 [1]): Dose-dependent effect; IC50 (PBMC; Homo sapiens, PBMC): 36.6 µM; inhibition [21]: Dose-dependent effect; Activity (K562 [22]): inactive
